{
  "source": "ChEMBL document CHEMBL1133118",
  "about": "(J Med Chem, 2000)",
  "key": {"[1]": {"biological_target": "T1, Adenosine receptor A2b (Homo sapiens, UniProt P29275)", "T1 sequence (P29275 whole entry)": "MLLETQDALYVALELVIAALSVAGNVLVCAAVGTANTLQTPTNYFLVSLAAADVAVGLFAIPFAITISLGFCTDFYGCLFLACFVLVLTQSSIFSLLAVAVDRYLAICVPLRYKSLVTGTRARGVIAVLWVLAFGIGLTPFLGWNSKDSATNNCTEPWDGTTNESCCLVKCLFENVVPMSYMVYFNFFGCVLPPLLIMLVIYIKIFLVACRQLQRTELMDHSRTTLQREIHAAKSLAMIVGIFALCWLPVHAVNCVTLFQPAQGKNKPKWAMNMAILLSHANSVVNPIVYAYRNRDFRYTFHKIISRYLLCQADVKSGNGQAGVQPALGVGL", "assay": "Displacement of [3H]DPCPX from Adenosine A2b receptor expressed in CHO cells", "format": "cell-based"}, "[2]": {"biological_target": "T2, Adenosine receptor A2a (Homo sapiens, UniProt P29274)", "T2 sequence (P29274 whole entry)": "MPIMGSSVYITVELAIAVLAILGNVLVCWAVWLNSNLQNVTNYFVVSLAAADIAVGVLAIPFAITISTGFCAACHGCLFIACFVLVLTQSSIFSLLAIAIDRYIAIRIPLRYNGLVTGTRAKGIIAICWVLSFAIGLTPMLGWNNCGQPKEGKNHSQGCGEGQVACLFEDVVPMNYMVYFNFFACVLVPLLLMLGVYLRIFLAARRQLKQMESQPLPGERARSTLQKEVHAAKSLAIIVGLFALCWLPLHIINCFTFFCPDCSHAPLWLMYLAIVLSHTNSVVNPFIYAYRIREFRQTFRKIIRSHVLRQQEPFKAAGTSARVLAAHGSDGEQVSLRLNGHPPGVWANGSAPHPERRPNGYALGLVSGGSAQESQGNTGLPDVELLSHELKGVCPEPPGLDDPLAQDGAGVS", "assay": "Displacement of [3H]-SCH- 58261 from human adenosine A2A receptor expressed in CHO cells; range 2826-3761", "format": "cell-based"}, "[3]": {"biological_target": "T3, Adenosine receptor A1 (Homo sapiens, UniProt P30542)", "T3 sequence (P30542 whole entry)": "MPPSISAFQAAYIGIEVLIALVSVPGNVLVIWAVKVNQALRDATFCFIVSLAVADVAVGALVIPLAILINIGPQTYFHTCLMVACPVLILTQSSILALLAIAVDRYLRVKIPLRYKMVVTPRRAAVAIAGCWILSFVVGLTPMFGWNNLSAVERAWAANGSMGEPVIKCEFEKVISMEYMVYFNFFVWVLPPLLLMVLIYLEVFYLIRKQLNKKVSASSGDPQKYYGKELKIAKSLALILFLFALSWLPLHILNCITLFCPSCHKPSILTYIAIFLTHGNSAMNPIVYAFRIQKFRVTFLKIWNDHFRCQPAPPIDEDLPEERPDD", "assay": "Tested for inhibitory activity against human adenosine A1 receptor by displacement of [3H]DPCPX expressed in CHO cells; value ranges from 2362-2575", "format": "cell-based"}, "[4]": {"biological_target": "Adenosine receptors; A1 & A3 (Homo sapiens) (UniProt P30542+P0DMS8)", "assay": "Ratio of binding affinity of human A1 receptor to that of human A3 receptor", "format": "protein assay", "outline": "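Ki ratio from displacement in CHO membranes, 6–8 concentrations, n=3-6, filtration counting. A1: 1 nM [3H]DPCPX, 50 μg protein, 120 min at 25 °C, nonspecific with 10 μM CHA. A3: 1 nM [3H]MRE3008-F20, 50 μg protein, Tris/10 mM MgCl2 pH 7.4, 120 min at 4 °C, nonspecific with 1 μM MRE3008-F20.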"}, "[5]": {"biological_target": "Adenosine receptors; A2b & A3 (Homo sapiens) (UniProt P29275+P0DMS8)", "assay": "Ratio of binding affinity of human A2B receptor to that of human A3 receptor", "format": "protein assay", "outline": "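Ki ratio, n=3-6, 6–8 concentrations. A2B in HEK-293 membranes (20 μg): 40 nM [3H]DPCPX, 50 mM Tris HCl, 10 mM MgCl2, 1 mM EDTA, 0.1 mM benzamidine pH 7.4, 2 IU/mL adenosine deaminase, 60 min at 25 °C, nonspecific with 100 μM NECA. A3 in CHO membranes (50 μg): 1 nM [3H]MRE3008-F20, 120 min at 4 °C.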"}, "[6]": {"biological_target": "T4, Adenosine receptor A3 (Homo sapiens) (UniProt P0DMS8)", "T4 sequence (whole entry)": "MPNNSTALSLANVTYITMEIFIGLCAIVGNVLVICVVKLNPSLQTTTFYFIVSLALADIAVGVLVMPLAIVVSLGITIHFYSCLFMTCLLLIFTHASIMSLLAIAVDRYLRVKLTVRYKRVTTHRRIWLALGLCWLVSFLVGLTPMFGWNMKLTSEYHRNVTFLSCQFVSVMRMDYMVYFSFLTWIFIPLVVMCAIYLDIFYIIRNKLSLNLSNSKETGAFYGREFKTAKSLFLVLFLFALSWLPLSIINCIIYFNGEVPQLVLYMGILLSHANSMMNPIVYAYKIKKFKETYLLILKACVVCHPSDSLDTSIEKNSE", "assay": "Percentage of blockade by 1 uM of the inhibition by 100 nM IB-MECA-inhibited cAMP accumulation in CHO cells expressing human adenosine A3 receptor.", "format": "functional, cell-based", "outline": "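CHO cells stably expressing human A3 receptor; membranes in 50 mM Tris HCl, 10 mM MgCl2, 1 mM EDTA pH 7.4 with 5 μM GTP, 0.5 mM […] and 2.0 IU/mL adenosine deaminase. Preincubated 10 min at 37 °C, then IB-MECA (100 nM) and/or antagonist with 1 mM ATP and 10 μM forskolin for 10 min. Boiled 2 min. cAMP read by [3H]cAMP competition with adrenal binding protein.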"}, "[7]": {"biological_target": "T5, Adenosine receptor A3 (Homo sapiens, UniProt P0DMS8)", "T5 sequence (P0DMS8 whole entry)": "T4 sequence (whole entry)", "assay": "biochemical"}, "[8]": {"biological_target": "T2, Adenosine receptor A2a", "assay": "Displacement of [3H]-SCH- 58261 from human adenosine A2A receptor expressed in CHO cells; range 47-78", "format": "cell-based", "outline": "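Membranes from CHO cells stably expressing human A2A receptor, grown in DMEM/F12 without nucleosides, resuspended in 50 mM Tris HCl, 10 mM MgCl2, pH 7.4; 50 μg protein/assay. Competition with [3H]SCH 58261 at 6–8 or more compound concentrations, 60 min at 25 °C; nonspecific binding with 50 μM NECA. Filtration on GF/B filters, scintillation counting; n=3-6.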"}, "[9]": {"biological_target": "T1, Adenosine receptor A2b", "assay": "Displacement of [3H]DPCPX from Adenosine A2b receptor expressed in CHO cells; range 45-64", "format": "cell-based", "settings": "in the assay text read “HEK-293 cells” for “CHO cells”", "outline": "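Human recombinant A2B receptor was expressed in HEK-293 cell membranes (20 μg protein). Incubated with 40 nM [3H]DPCPX in 50 mM Tris HCl, 10 mM MgCl2, 1 mM EDTA, 0.1 mM benzamidine, pH 7.4, with 2 IU/mL adenosine deaminase, at least 6–8 test concentrations, 60 min, 25 °C. Nonspecific binding was taken with 100 μM NECA; n=3-6.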"}, "[10]": {"biological_target": "T3, Adenosine receptor A1", "assay": "Displacement of [3H]DPCPX from human adenosine A1 receptor expressed in CHO cells; range 149-204", "format": "cell-based"}, "[11]": {"biological_target": "T5, Adenosine receptor A3", "assay": "Displacement of [3H]MRE3008-F20 from human adenosine A3 receptor expressed in CHO cells; range 23-40", "format": "cell-based"}, "[12]": {"biological_target": "T4, Adenosine receptor A3 (Homo sapiens)", "settings": "CHO, 1 uM"}, "[13]": {"biological_target": "T2, Adenosine receptor A2a", "assay": "Displacement of [3H]-SCH- 58261 from human adenosine A2A receptor expressed in CHO cells; range 730-1100", "format": "cell-based"}, "[14]": {"biological_target": "T3, Adenosine receptor A1", "assay": "Displacement of [3H]DPCPX from human adenosine A1 receptor expressed in CHO cells; range 267-453", "format": "cell-based"}, "[15]": {"biological_target": "T5, Adenosine receptor A3", "assay": "Displacement of [3H]MRE3008-F20 from human adenosine A3 receptor expressed in CHO cells; range 3228-3614", "format": "cell-based"}, "[16]": {"biological_target": "T1, Adenosine receptor A2b", "assay": "Displacement of [3H]DPCPX from Adenosine A2b receptor expressed in HEK-293 cells; range 3828-4817"}, "[17]": {"biological_target": "T5, Adenosine receptor A3", "assay": "Displacement of [3H]MRE3008-F20 from human adenosine A3 receptor expressed in CHO cells; range 378-488", "format": "cell-based"}, "[18]": {"biological_target": "T2, Adenosine receptor A2a", "assay": "biochemical"}, "[19]": {"biological_target": "T1, Adenosine receptor A2b", "assay": "Displacement of [3H]DPCPX from Adenosine A2b receptor expressed in HEK-293 cells; range 38-63"}, "[20]": {"biological_target": "T1, Adenosine receptor A2b", "assay": "Displacement of [3H]DPCPX from Adenosine A2b receptor expressed in […]; range 157-268", "format": "cell-based"}, "[21]": {"biological_target": "T2, Adenosine receptor A2a", "assay": "Displacement of [3H]-SCH- 58261 from human adenosine A2A receptor expressed in CHO cells; range 1024-1396", "format": "cell-based"}, "[22]": {"biological_target": "T3, Adenosine receptor A1", "assay": "Displacement of [3H]DPCPX from human adenosine A1 receptor expressed in CHO cells; range 323-378", "format": "cell-based"}, "[23]": {"biological_target": "T5, Adenosine receptor A3", "assay": "Inhibition of cAMP accumulation in CHO cells expressing human adenosine A3 receptor; range 2.8-8.1", "format": "functional, cell-based"}, "[24]": {"biological_target": "T4, Adenosine receptor A3 (Homo sapiens)", "settings": "CHO, 1 uM", "remark": "listed apart in the source"}, "[25]": {"biological_target": "T5, Adenosine receptor A3", "assay": "biochemical", "remark": "listed apart in the source"}, "[26]": {"biological_target": "T5, Adenosine receptor A3", "assay": "Inhibition of cAMP accumulation in CHO cells expressing human adenosine A3 receptor", "format": "functional, cell-based"}, "[27]": {"biological_target": "T5, Adenosine receptor A3", "assay": "biochemical", "remark": "listed apart in the source"}},
  "data": [
    {"smiles": "COc1ccc(NC(=O)Nc2nc3nn(CCc4cccc5ccccc45)cc3c3nc(-c4ccco4)nn23)cc1", "values": [
      {"measurement": "Ki", "setting": "[1]", "result": "> 10000", "unit": "nM"},
      {"measurement": "Ki", "setting": "[2]", "result": 3260, "unit": "nM"},
      {"measurement": "Ki", "setting": "[3]", "result": 2470, "unit": "nM"},
      {"measurement": "Ratio", "setting": "[4]", "result": 154},
      {"measurement": "Ratio", "setting": "[5]", "result": "> 625"},
      {"measurement": "inhibition", "setting": "[6]", "result": 52, "unit": "%"},
      {"measurement": "Ki", "setting": "[7]", "result": 16, "unit": "nM"}
    ]},
    {"smiles": "COc1ccc(NC(=O)Nc2nc3nn(CCC(C)C)cc3c3nc(-c4ccco4)nn23)cc1", "values": [
      {"measurement": "Ki", "setting": "[8]", "result": 65, "unit": "nM"},
      {"measurement": "Ki", "setting": "[9]", "result": 54, "unit": "nM"},
      {"measurement": "Ki", "setting": "[10]", "result": 175, "unit": "nM"},
      {"measurement": "Ki", "setting": "[11]", "result": 30, "unit": "nM"},
      {"measurement": "Ratio", "setting": "[4]", "result": 5.8},
      {"measurement": "Ratio", "setting": "[5]", "result": 1.8},
      {"measurement": "inhibition", "setting": "[12]", "result": 48, "unit": "%"}
    ]},
    {"smiles": "Nc1nc2nn(CCc3cccc4ccccc34)cc2c2nc(-c3ccco3)nn12", "values": [
      {"measurement": "Ki", "setting": "[13]", "result": 896, "unit": "nM"},
      {"measurement": "Ki", "setting": "[14]", "result": 348, "unit": "nM"},
      {"measurement": "Ki", "setting": "[15]", "result": 3420, "unit": "nM"},
      {"measurement": "Ratio", "setting": "[4]", "result": 0.1},
      {"measurement": "Ratio", "setting": "[5]", "result": 1.26},
      {"measurement": "inhibition", "setting": "[6]", "result": 4, "unit": "%"},
      {"measurement": "Ki", "setting": "[16]", "result": 4290, "unit": "nM"}
    ]},
    {"smiles": "Nc1nc2nn(CCCc3ccccc3)cc2c2nc(-c3ccco3)nn12", "values": [
      {"measurement": "Ki", "setting": "[17]", "result": 430, "unit": "nM"},
      {"measurement": "Ratio", "setting": "[4]", "result": 0.007},
      {"measurement": "Ratio", "setting": "[5]", "result": 0.011},
      {"measurement": "inhibition", "setting": "[6]", "result": 18, "unit": "%"},
      {"measurement": "Ki", "setting": "[18]", "result": 0.16, "unit": "nM"},
      {"measurement": "Ki", "setting": "[19]", "result": 49, "unit": "nM"}
    ]},
    {"smiles": "Cn1cc2c(nc(NC(=O)Nc3cccc(Cl)c3)n3nc(-c4ccco4)nc23)n1", "values": [
      {"measurement": "Ki", "setting": "[20]", "result": 205, "unit": "nM"},
      {"measurement": "Ki", "setting": "[21]", "result": 1200, "unit": "nM"},
      {"measurement": "Ki", "setting": "[22]", "result": 350, "unit": "nM"},
      {"measurement": "IC50", "setting": "[23]", "result": 4.8, "unit": "nM"},
      {"measurement": "Ratio", "setting": "[4]", "result": 875},
      {"measurement": "Ratio", "setting": "[5]", "result": 512},
      {"measurement": "inhibition", "setting": "[24]", "result": 92, "unit": "%"},
      {"measurement": "Ki", "setting": "[25]", "result": 0.4, "unit": "nM"}
    ]},
    {"smiles": "Nc1nc2ccc(Cl)cc2c2nc(-c3ccco3)nn12", "note": "[CGS-15943]", "values": [
      {"measurement": "IC50", "setting": "[26]", "result": 406, "unit": "nM"},
      {"measurement": "inhibition", "setting": "[6]", "result": 30, "unit": "%"},
      {"measurement": "Ki", "setting": "[27]", "result": 85, "unit": "nM"}
    ]}
  ]
}
